In ChEMBL document CHEMBL4014309, “Development of an Acrylate Derivative Targeting the NLRP3 Inflammasome for the Treatment of Inflammatory Bowel Disease” (J Med Chem, 2017):
Calls of active or inactive are those of the source. The calls are words filed in the database; no cut-off is given here.

Tests used:
[1] = biological target: NACHT, LRR and PYD domains-containing protein 3 (Homo sapiens) (UniProt Q96P20); experiment: Inhibition of recombinant YFP-tagged NLRP3 (unknown origin) expressed in HEK293 cells co-expressing luciferase at 10 to 100 uM after 24 hrs by BRET assay; assay type: cell-based
Sequence of NACHT, LRR and PYD domains-containing protein 3 (Homo sapiens) (Q96P20 whole entry, the tested form may be a part): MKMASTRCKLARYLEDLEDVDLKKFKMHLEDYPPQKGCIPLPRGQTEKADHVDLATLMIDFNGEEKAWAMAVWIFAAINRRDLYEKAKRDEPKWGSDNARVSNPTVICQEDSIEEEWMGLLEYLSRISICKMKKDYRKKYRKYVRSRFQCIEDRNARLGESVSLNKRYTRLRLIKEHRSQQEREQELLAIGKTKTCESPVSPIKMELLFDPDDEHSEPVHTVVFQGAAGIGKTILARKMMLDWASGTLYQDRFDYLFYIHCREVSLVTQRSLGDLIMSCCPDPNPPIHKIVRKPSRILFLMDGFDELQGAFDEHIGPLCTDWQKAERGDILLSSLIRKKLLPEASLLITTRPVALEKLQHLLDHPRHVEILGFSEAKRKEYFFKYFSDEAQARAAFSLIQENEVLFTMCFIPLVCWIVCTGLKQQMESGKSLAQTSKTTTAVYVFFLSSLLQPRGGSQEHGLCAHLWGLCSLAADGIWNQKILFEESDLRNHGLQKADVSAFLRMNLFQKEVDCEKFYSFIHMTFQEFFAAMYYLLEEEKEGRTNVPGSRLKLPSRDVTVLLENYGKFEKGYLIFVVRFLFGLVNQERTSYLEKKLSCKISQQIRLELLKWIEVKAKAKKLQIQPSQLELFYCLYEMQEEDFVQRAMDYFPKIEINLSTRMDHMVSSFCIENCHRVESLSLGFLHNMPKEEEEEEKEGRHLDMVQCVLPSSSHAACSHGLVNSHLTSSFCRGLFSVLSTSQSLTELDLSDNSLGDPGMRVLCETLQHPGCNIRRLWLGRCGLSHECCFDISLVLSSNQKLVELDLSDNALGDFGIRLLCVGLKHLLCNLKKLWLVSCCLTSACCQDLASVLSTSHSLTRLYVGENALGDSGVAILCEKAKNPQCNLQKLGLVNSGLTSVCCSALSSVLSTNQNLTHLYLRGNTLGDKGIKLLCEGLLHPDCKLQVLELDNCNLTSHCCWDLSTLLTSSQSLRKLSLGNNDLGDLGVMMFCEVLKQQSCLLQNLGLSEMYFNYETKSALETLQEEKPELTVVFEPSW
Outline: (§1)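 HEK293 cells stably expressing YFP-NLRP3-Luc were grown in DMEM with 10% FCS, plated on poly-L-lysine, and exposed to compound or vehicle (15 h per methods; 24 h per figure legend). Cells were washed, then BRET was read after adding coelenterazine-H (5 µM). Kinetics used nigericin (10 µM) in vehicle or high-K+ (140 mM) buffer. Slopes of three phases were taken; mean ± SEM, n = 5–12.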

[2] = biological target: NACHT, LRR and PYD domains-containing protein 3 (Mus musculus) (UniProt Q8R4B8); experiment: Inhibition of NLRP3 inflammasome in LPS-primed C57BL/6 mouse bone marrow derived macrophages assessed as reduction in ATP-induced pyroptosis at 10 to 100 uM preincubated for 1 hr followed by stimulation with ATP measured after 30 mins by LDH release assay
Sequence of NACHT, LRR and PYD domains-containing protein 3 (Mus musculus) (Q8R4B8 whole entry, the tested form may be a part): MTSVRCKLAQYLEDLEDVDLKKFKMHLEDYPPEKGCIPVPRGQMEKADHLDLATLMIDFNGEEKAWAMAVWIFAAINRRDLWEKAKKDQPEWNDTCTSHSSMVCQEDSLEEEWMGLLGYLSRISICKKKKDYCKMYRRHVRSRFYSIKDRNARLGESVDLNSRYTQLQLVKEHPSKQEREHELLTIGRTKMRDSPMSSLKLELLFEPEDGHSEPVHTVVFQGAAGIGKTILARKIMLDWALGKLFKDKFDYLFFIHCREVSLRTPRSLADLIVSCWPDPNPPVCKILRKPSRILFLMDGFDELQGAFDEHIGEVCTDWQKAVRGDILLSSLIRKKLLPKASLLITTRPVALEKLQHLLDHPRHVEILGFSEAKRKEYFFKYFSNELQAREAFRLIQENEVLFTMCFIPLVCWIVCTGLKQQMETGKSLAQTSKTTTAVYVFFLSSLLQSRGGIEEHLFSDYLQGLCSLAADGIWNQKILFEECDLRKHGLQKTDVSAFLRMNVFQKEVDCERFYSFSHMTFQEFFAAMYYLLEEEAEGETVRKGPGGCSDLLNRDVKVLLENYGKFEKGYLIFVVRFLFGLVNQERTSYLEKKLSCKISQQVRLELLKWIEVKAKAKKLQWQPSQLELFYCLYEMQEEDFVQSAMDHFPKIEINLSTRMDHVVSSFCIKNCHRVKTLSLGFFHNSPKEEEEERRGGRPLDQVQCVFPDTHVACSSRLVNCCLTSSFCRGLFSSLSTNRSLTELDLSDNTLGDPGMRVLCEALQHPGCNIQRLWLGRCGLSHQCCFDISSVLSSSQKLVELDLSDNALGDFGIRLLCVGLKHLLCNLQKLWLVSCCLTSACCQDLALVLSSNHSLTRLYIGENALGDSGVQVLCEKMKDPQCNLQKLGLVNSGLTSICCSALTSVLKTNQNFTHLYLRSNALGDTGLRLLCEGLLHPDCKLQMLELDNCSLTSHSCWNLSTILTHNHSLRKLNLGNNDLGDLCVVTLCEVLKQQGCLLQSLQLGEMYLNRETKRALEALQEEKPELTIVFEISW
Outline: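 Bone marrow macrophages from C57BL/6 mice, differentiated with 20% L-cell medium, primed with LPS (1 µg/mL, 3 h). Test agent or vehicle was added for 1 h, then ATP (5 mM, 30 min) or nigericin (10 µM, 30 min). IL-1β in the medium was measured by ELISA. LDH in the medium was measured colorimetrically as % of total cellular LDH.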

[3] = Glutathione reactivity assessed as adduct formation of the compound at pH 7.4 and 9
Liver = experiment: Drug metabolism in Sprague-Dawley rat liver microsomes assessed as formation of 2-(2-chlorobenzyl)acrylic acid at 100 uM at <1 min in presence of NADPH by UHPLC-MS analysis; assay type: ADME, microsome
[4] = biological target: NACHT, LRR and PYD domains-containing protein 3 (Mus musculus) (UniProt Q8R4B8); experiment: Inhibition of NLRP3 inflammasome in LPS-primed C57BL/6 mouse bone marrow derived macrophages assessed as reduction in nigericin-induced caspase-1 activation at 10 to 100 uM preincubated for 1 hr followed by stimulation with nigericin measured after 30 mins by Western blot analysis
Rattus norvegicus [5] = experiment: (§2) Antiinflammatory activity in DNBS-induced Sprague-Dawley rat colitis model assessed as body weight recovery at 12.5 to 50 mg/kg/day, ig administered as suspension in olive oil for 6 days simulatneously with 6 days of DNBS-challenge measured daily during compound dosing; assay type: functional, organism-based
Outline: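 Colitis was induced with intrarectal DNBS (15 mg in 0.25 mL 50% ethanol). Intragastric treatment ran 6 days from the day of induction: 1 mg/kg/day in 1% methylcellulose, or 12.5–50 mg/kg/day in olive oil. Body weight change (g) was recorded at the end of treatment, mean ± SEM, n = 10.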

Rattus norvegicus [6] = experiment: Anti-inflammatory activity in DNBS-induced Sprague-Dawley rat colitis model assessed as DNBS-induced TNFalpha levels in colon at 25 mg/kg/day, ig for 6 days simulatneously with 6 days of DNBS-challenge by ELISA (reference value: 5.9 +/- 0.6 pg/mg); assay type: functional
[7] = biological target: NACHT, LRR and PYD domains-containing protein 3 (Homo sapiens) (UniProt Q96P20); experiment: Inhibition of recombinant YFP-tagged NLRP3 (unknown origin) expressed in HEK293 cells co-expressing luciferase assessed as reduction in nigericin-induced intracellular K+ decrease-mediated conformational changes in protein at 10 to 100 uM measured after 24 hrs by BRET assay; assay type: cell-based; outline: as §1
Rattus norvegicus [8] = experiment: Antiinflammatory activity in DNBS-induced Sprague-Dawley rat colitis model assessed as DNBS-induced decrease in colonic length at 25 mg/kg/day, ig administered as suspension in olive oil for 6 days simulatneously with 6 days of DNBS-challenge (reference value: -34.4%); assay type: functional; parameters: scale not given: the % may be the effect or the level left
[9] = Cysteamine reactivity of the compound in PBS assessed as second order rate constant for free cysteamine release at 250 uM and pH 7.4 after 90 mins by DTNB reagent based RP-UHPLC analysis
Outline: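 Compound (250 µM) was mixed with equimolar cysteamine in pH 7.4 PBS containing 12.5% CH3CN at 37 °C. Free cysteamine was tracked with DTNB at several time points over 90 min. Second-order k2 came from 1/[CAM] = 1/[CAM]0 + kt, using 3–10 points per plot; mean ± SEM of ≥3 experiments.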

[10] = biological target: NACHT, LRR and PYD domains-containing protein 3 (Mus musculus) (UniProt Q8R4B8); experiment: Inhibition of NLRP3 in C57BL/6 mouse bone marrow derived macrophages assessed as reduction in LPS-induced IL-1beta gene expression at 10 to 100 uM preincubated for 30 mins followed by LPS stimulation measured after 4 hrs by qRT-PCR analysis
Outline: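 C57BL/6 bone marrow macrophages, differentiated with 20% L-cell medium, were preincubated with compound for 30 min. They were then left untreated or given LPS (1 ng/mL, 4 h). Tnfa, Il6 and Il1b expression was measured by quantitative RT-PCR as 2^-ΔΔCt.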

[11] = Cysteamine reactivity in PBS assessed as free compound level at pH 7.4 measured after 4 hrs by DTNB reagent based RP-UHPLC analysis
Outline: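 The compound was reacted with excess cysteamine in pH 7.4 phosphate buffer with CH3CN cosolvent at 37 °C. Remaining compound was followed by UHPLC over 4 h, sampled at 30 min, 60 min and 4 h, and expressed as percent of starting concentration.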

Rattus norvegicus [12] = experiment: Anti-inflammatory activity in DNBS-induced Sprague-Dawley rat colitis model assessed as DNBS-induced IL-1beta levels in colon at 12.5 mg/kg/day, ig for 6 days simulatneously with 6 days of DNBS-challenge by ELISA (reference value: 22.3 +/- 2.9 ng/mg); assay type: functional
Rattus norvegicus [13] = experiment: as §2, with “reduction in DNBS-induced spleen” for “body”, “increase by measuring increase in spleen weight” for “recovery”, “at” for “at 12.5 to”, “dosing (reference value: 39.3%)” for “dosing”; assay type: functional; parameters: scale not given: the % may be the effect or the level left
Outline: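 Spleen weight was used as an index of systemic inflammation. Rats had intrarectal DNBS (15 mg/0.25 mL 50% ethanol) and 6 days of intragastric dosing: 1 mg/kg/day in 1% methylcellulose, or 12.5–50 mg/kg/day in 0.2 mL olive oil. The spleen was weighed at sacrifice and expressed as percent increase versus control, n = 10.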

[14] = biological target: NACHT, LRR and PYD domains-containing protein 3 (Mus musculus) (UniProt Q8R4B8); experiment: Inhibition of NLRP3 inflammasome in LPS-primed C57BL/6 mouse bone marrow derived macrophages assessed as reduction in ATP-induced IL-1beta production at 10 uM preincubated for 1 hr followed by stimulation with ATP measured after 30 mins by ELISA
Outline: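 C57BL/6 bone marrow macrophages, differentiated with 20% L-cell medium, were primed with LPS (1 µg/mL, 3 h). They were then exposed to compound or vehicle for 1 h and stimulated with ATP (5 mM, 30 min). IL-1β released into the medium was measured by ELISA.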

[15] = biological target: NACHT, LRR and PYD domains-containing protein 3 (Homo sapiens) (UniProt Q96P20); experiment: Irreversible inhibition of His-FLAG- tagged NLRP3-ATPase (unknown origin) at 100 uM preincubated for 55 mins followed by ATP addition measured after 40 mins by ADP-Glo assay
Outline: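 His-FLAG NLRP3 (105 ng/well) captured on anti-FLAG-coated, BSA-blocked wells for 3 h at 4 °C. Compound (100 µM final, 2% DMSO) preincubated 55 min at 37 °C. Wells were washed three times (or not washed), then ATP (250 µM) was added for 40 min at 37 °C. ADP was read by ADP-Glo. Equal protein loading was checked by anti-His ELISA.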

Question: For C=C(Cc1ccccc1Cl)C(=O)OCC, which inhibition [1] is on record?
Answer: Its inhibition is “Active”.

Question: And the inhibition [2]?
Answer: The inhibition was “Active”.

Question: And the Drug metabolism [3]?
Answer: The Drug metabolism was “Metabolite not detected”.

Question: What about the Drug metabolism (Liver) of the same compound?
Answer: Its Drug metabolism is “Metabolite_Detected”.

Question: And the inhibition [4]?
Answer: The inhibition was “Active”.

Question: What about the Activity (Rattus norvegicus [5]) of the same compound?
Answer: Its Activity is “Active”.

Question: What about the Activity (Rattus norvegicus [6]) of the same compound?
Answer: Its Activity is 3.3 pg/mg.

Question: And the inhibition [7]?
Answer: Its inhibition is “Active”.

Question: What about the Activity (Rattus norvegicus [8]) of the same compound?
Answer: Its Activity is -13%.

Question: What about the Drug metabolism [9] of the same compound?
Answer: The Drug metabolism was “Metabolite not detected”.

Question: And the inhibition [10]?
Answer: Its inhibition is “Active”.

Question: And the Stability [11]?
Answer: The Stability was 77.5%.

Question: What about the Activity (Rattus norvegicus [12]) of the same compound?
Answer: Its Activity is 16.4 ng/mg.

Question: What about the Activity (Rattus norvegicus [13]) of the same compound?
Answer: The Activity was 4.8%.

Question: What about the inhibition [14] of the same compound?
Answer: The inhibition was “Active”.

Question: What about the inhibition [15] of the same compound?
Answer: The inhibition was 45%.
